High-throughput results as filed in PubChem.
Fibroblast inh = blocks proliferation of human lung fibroblasts. LL 47 human lung fibroblast viability, ATP luminescence; hits give low values. viability, % at 10 µM. actives 1.1% (n = 85,000);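 active means viability at or below 50% in the single dose screen; inactive means viability above 50%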;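 further: compound exposure lasted 72 h before the ATP readout; 100% = median luminescence of untreated cell-only wells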
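test system = LL 47 human lung fibroblasts | amount = 1,150 fibroblasts seeded per well | medium = 15% FBS in IMEM | times = overnight cell rest, 72 h compound treatment at 37 °C | measured by = CellTiter-Glo luminescence measuring cellular ATP | read-out = viability percentage against median untreated-cell control | benchmarks = cell-only wells, no compound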
HUVEC inhibit = inhibitors of human endothelial cell proliferation. HUVEC proliferation, CellTiter-Glo luminescence, 72 h; hits give low values. viability, % at 10 µM (by protocol). actives 1.1% (n = 86,000);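 active means viability at or below 30%; inactive means viability above 30%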;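 further: 100% = median luminescence of DMSO-only cell control wells on each plate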
HCT116 bCat-KO = beta-catenin-lacking colon tumor cell growth suppression. HCT116 beta-catenin knockout viability, CellTiter-Glo, 60 h; hits give low values. viability, % at 10 µM. actives 1.5% (n = 140,000). AID 818;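 active means viability at or under a set limit, the compound median less 4 SD, cut at about 6% in these data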;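 further: 0% = Hyamine 1622 control at 20 µM and 100% = untreated cell control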
HCT116 PTEN-null = growth suppressors of cells with PTEN tumor suppressor deletion; HCT116 PTEN-null viability, CellTiter-Glo, 60 h; hits give low values; viability, % at 10 µM; actives 1.2% (n = 140,000); AID 827;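 active means viability at or below a set limit, 4 SD under the median of all tested compounds, cut at about 3.7% in these data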;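 further: PTEN knockout HCT116 line with beta catenin targeted HCT116 as companion control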
Pyk2 oligo antag = antagonists of human Pyk2 oligomerization; Q293 cells, Pyk2 FERM NanoBiT luminescence; hits give low values; z-score (the deposit names both 25 µM and 10 µM); actives 0.83% (n = 99,000); AID 1347419;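 active means Z-score of -3 or lower, scaled per plate to the spread of control and sample wells; inactive means z-score above -3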;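 further: negative z-score means lost luminescence so less FERM oligomerization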
Target sequence (Q14289 whole entry, looked up): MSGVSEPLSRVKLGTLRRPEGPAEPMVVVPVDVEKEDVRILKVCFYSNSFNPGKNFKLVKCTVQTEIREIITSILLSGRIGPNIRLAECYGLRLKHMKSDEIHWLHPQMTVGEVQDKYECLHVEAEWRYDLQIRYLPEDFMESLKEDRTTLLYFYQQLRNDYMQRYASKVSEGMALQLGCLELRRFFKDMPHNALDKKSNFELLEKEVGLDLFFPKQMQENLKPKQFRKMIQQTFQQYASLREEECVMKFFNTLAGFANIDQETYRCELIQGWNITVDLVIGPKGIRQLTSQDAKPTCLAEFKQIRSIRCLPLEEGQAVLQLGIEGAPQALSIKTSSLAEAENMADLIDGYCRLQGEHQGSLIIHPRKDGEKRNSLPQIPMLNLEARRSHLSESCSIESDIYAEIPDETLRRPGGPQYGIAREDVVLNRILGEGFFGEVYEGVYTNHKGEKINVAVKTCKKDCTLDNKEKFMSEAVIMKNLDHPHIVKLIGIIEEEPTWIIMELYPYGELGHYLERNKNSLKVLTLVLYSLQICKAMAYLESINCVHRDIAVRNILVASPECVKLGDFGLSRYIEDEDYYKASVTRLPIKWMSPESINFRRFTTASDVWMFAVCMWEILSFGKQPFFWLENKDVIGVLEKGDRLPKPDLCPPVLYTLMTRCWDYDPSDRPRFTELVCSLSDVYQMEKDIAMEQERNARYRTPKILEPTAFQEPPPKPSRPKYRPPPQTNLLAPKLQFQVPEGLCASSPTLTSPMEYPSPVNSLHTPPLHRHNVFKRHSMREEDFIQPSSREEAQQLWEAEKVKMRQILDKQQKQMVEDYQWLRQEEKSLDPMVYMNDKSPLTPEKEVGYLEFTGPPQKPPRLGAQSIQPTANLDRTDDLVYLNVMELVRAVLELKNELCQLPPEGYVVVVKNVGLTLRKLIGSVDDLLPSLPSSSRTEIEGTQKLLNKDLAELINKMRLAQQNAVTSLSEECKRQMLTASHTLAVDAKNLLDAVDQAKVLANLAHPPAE
H69AR inhibit = growth inhibitors of human H69AR lung tumor cells. H69AR lung tumor viability, ATP luminescence, 72 h; hits give low values. viability, % at 10 µM. actives 6% (n = 85,000);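 active means viability at or below 40%; inactive means viability above 40%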;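 further: multidrug resistant small cell line overexpressing MRP-1 efflux transporter; 100% = mean luminescence of untreated control wells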
An asterisk follows results filed as active; / = not tested or not shown. This is one part of a sample in which hits are shown more often than they occur.

SMILES	Fibroblast inh	HUVEC inhibit	HCT116 bCat-KO	HCT116 PTEN-null	Pyk2 oligo antag	H69AR inhibit
C=CCn1c(C(CC(C)C)CC(C)O)n[nH]c1=S (configuration not stated)	/	/	86	85	/	/
NC(=O)c1ncn([C@@H]2O[C@H](CO)[C@@H](O)[C@H]2O)c1O	/	/	102	94	/	/
CC(C)CCn1c(Sc2nc3ccccc3o2)nc2c1c(=O)[nH]c(=O)n2C	/	/	5.4*	3.4*	0.31	/
CCOCC(=O)Nc1ccc(S(=O)(=O)NCCc2ccccc2)cc1	104	110	81	84	2.1	15*
Cc1ccc(-c2nc3cccnc3o2)cc1NC(=O)COc1ccc(C(C)(C)C)cc1	82	18*	67	58	-2.9	44
Cc1ccc(C(=O)CC2(O)C(=O)N(Cc3ccccc3Cl)c3ccccc32)o1 (configuration not stated)	89	82	23	14	-0.49	18*
Cc1ccc(OCC(=O)Nc2cc(S(=O)(=O)N3CCCCC3)ccc2C)c([N+](=O)[O-])n1	/	/	93	88	/	/
CN(C)CCCNc1ccc(S(N)(=O)=O)cc1[N+](=O)[O-]	/	/	84	92	/	/
COc1cc(-c2nc(-c3ccccc3)c(-c3cccs3)[nH]2)cc(OC)c1OC	96	88	60	43	-3*	71
Cc1ccccc1Oc1ccc(S(=O)(=O)NCCC(=O)O)cc1	98	94	98	97	-3.5*	78
CN(C)c1nc(OCCNC(=O)COc2ccccc2Cl)nc(N(C)C)n1	93	96	96	96	-0.12	86
CC(C)CN1C(=O)NC(NS(=O)(=O)c2ccc(N)cc2)(C(F)(F)F)C1=O (configuration not stated)	/	/	100	94	/	/
COc1cccc2cc(C(=O)OC3CCN(C)CC3)c(=O)oc12	98	102	79	82	/	88
CCOc1cc(/C=C\[N+](=O)[O-])ccc1OCC(=O)Nc1ccccc1C	/	/	2.1*	1.9*	0.27	/
CC(=O)Nc1ccc(SCC(=O)N(CCC#N)c2ccc(C)cc2)cc1	109	99	100	96	0.09	33*
O=C(OCn1ncc(Br)c(Br)c1=O)c1ccccc1Cl	2.7*	2.6*	1.5*	2.0*	1.7	1.2*
Cc1ccc(-n2c(C)cc(/C=c3/sc4nc5ccccc5n4c3=O)c2C)cc1	95	120	57	62	/	98
CCCCCCn1c(SCC(=O)c2c(N)n(C)c(=O)n(C)c2=O)nc2ccccc21	40*	50	51	47	-0.11	24*
CCC(C)(C)n1nnnc1CN1CCC(c2nc3ccc(C)cc3[nH]2)CC1	84	63	20	38	0.07	12*
CCCOC(=O)c1ccc(Oc2c(-c3ccc(OCC)cc3O)n[nH]c2C)cc1	54	4.5*	103	97	-2	2.2*
CC1CCCC(C)N1C(=O)c1cc2ncc(CCCl)cn2n1 (configuration not stated)	/	/	99	101	/	/
CCOc1cccc(C(=O)Nc2nccs2)c1	92	96	113	93	-0.55	101
COc1ccc(S(=O)(=O)Nc2ccccc2OC)cc1NC(=O)c1cc2ccccc2oc1=O	/	/	64	59	/	/
COc1cc(/C=C/C(=O)N2C(=O)c3cccc(N)c3C2=O)cc(OC)c1OC	/	/	4.5*	9	/	/
CN1CCN(C2=C(Cl)C(=O)C(c3cnc(N4CCCCC4)s3)=C(Cl)C2=O)CC1	5.8*	70	1.7*	1.6*	0.49	1.6*
Nc1ccc(Nc2nc(-c3ccncc3)cs2)cc1	75	71	52	45	-1.1	37*
CC(Oc1ccc(Cl)cc1Cl)C(=O)NNC(=O)C(=O)N1CCCCC1 (configuration not stated)	/	/	94	94	/	/
CC(NC(=O)CCN1C(=O)c2ccccc2C1=O)c1ccc2c(c1)CCCC2 (configuration not stated)	/	/	93	101	/	/
CC(=O)N(c1ccccc1)c1ccc([N+](=O)[O-])cc1[N+](=O)[O-]	/	/	83	95	/	/
